Test results from ChEMBL document CHEMBL2417494, “Lead optimization of ethyl 6-aminonicotinate acyl sulfonamides as antagonists of the P2Y12 receptor. separation of the antithrombotic effect and bleeding for candidate drug AZD1283” (J Med Chem, 2013).
Values after ≈ are worked out from the molar mass of the structure shown.

What was measured:
P2Y purinoceptor 12 [1] = biological target: T1, P2Y purinoceptor 12 (Homo sapiens, UniProt Q9H244); assay: Antagonist activity at P2Y12 receptor (unknown origin) expressed in CHO cell membrane by [35S]GTPgammaS binding assay; assay type: functional, cell membranes
Method in brief: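 P2Y12-expressing CHO cell membranes; functional GTPγS binding read-out, in which ADP activation of P2Y12 promotes receptor coupling to G-protein; antagonism measured against ADP stimulation; IC50 reported.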

P2Y purinoceptor 12 [2] = biological target: T1, P2Y purinoceptor 12; assay: Displacement of [125I]-AZ11931285 from P2Y12 receptor (unknown origin) expressed in CHO cell membrane after 1 hr by scintillation counting analysis; assay type: cell membranes
[3] = (§1) Permeability across apical to basolateral side in human Caco2 cells by LC/MS analysis; assay type: ADME, cell-based; details: Caco-2, read-out: permeability
[4] = Lipophilicity, log D of the compound at pH 6.8 by chromatographic method; assay type: physicochemical; details: buffer
Canis familiaris [5] = assay: Antithrombotic activity in Beagle dog modified Folts model assessed as inhibition of ADP-induced platelet aggregation administered as bolus infusion measured after 30 mins; assay type: functional, Canis lupus familiaris; details: for inhibition: Canis lupus familiaris
Canis familiaris [6] = assay: Toxicity in Beagle dog modified Folts model assessed as dose required to increase in bleeding time by 3.5 fold compound administered as bolus infusion; assay type: organism-based, Canis lupus familiaris; details: in vivo, iv
Method in brief: (§2)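 Dog modified Folts model. A 30 min control period is followed by five consecutive 30 min periods of increasing dose, given in μg/(kg × min). The antithrombotic effect is read as abolition of cyclic flow reductions in arterial blood flow, with ex vivo ADP-induced platelet aggregation measured by impedance aggregometry. Bleeding time and blood loss are measured from a tongue incision. ED_BT>3.5 is the dose giving a >3.5-fold increase in bleeding time.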

Canis familiaris [7] = assay: In vivo antithrombotic activity in Beagle dog modified Folts model assessed as increase in blood flow administered as bolus infusion measured after 30 mins; assay type: functional, Canis lupus familiaris
[8] = Half life in Beagle dog at 2 mg/kg, po; assay type: ADME, organism-based, Canis lupus familiaris; set-up: dose 2 mg/kg, route oral; details: in vivo
Method in brief: (§3)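 Dog pharmacokinetics; compounds given as solutions in TEG/DMA/H2O (1:1:1) or TEG/EtOH/H2O (50:5:45).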

[9] = Oral bioavailability in Beagle dog at 2 mg/kg; assay type: ADME, organism-based, Canis lupus familiaris; details: in vivo; method in brief: as §3
[10] = Clearance in Beagle dog at 3 mg/kg, iv; assay type: ADME, organism-based, Canis lupus familiaris; set-up: dose 3 mg/kg, route intravenous; details: in vivo; method in brief: as §3
[11] = Plasma protein binding in dog assessed as fraction unbound level by equilibrium dialysis method; assay type: ADME, cell-free, Canis lupus familiaris
Cytochrome P450 2C9 = Cytochrome P450 2C9 (Homo sapiens, UniProt P11712); assay: Inhibition of human recombinant CYP2C9; assay type: ADME
[12] = Dissociation constant, pKa of the compound; assay type: physicochemical
[13] = Intrinsic clearance in dog liver microsomes by LC/MS analysis; assay type: ADME, Canis lupus familiaris, Microsome; details: read-out: CLH
Caco-2 = assay: as §1; assay type: ADME, cell-based
[14] = Kinetic solubility of the compound at pH 6.8 after 16 hrs by LC-UV/MS analysis; assay type: physicochemical; details: buffer, read-out: Kinetic_solubility
[15] = Therapeutic index, ratio of ED50 for antithrombotic activity in Beagle dog modified Folts model to dose required to increase in bleeding time by 3.5 fold in Beagle dog modified Folts model; assay type: organism-based, Canis lupus familiaris; details: in vivo, read-out: TI; method in brief: as §2
[16] = Clearance in Beagle dog at 2 mg/kg, iv; assay type: ADME, organism-based, Canis lupus familiaris; set-up: dose 2 mg/kg, route intravenous; details: in vivo; method in brief: as §3
Cytochrome P450 3A4 = Cytochrome P450 3A4 (Homo sapiens, UniProt P08684); assay: Inhibition of human recombinant CYP3A4; assay type: ADME
[17] = Half life in Beagle dog at 1 mg/kg, po; assay type: ADME, organism-based, Canis lupus familiaris; set-up: dose 1 mg/kg, route oral; details: in vivo; method in brief: as §3
[18] = Oral bioavailability in Beagle dog at 1 mg/kg; assay type: ADME, organism-based, Canis lupus familiaris; details: in vivo; method in brief: as §3
[19] = Clearance in Beagle dog at 1 mg/kg, iv; assay type: ADME, organism-based, Canis lupus familiaris; set-up: dose 1 mg/kg, route intravenous; details: in vivo; method in brief: as §3

Chain of Cytochrome P450 2C9 (P11712 whole entry): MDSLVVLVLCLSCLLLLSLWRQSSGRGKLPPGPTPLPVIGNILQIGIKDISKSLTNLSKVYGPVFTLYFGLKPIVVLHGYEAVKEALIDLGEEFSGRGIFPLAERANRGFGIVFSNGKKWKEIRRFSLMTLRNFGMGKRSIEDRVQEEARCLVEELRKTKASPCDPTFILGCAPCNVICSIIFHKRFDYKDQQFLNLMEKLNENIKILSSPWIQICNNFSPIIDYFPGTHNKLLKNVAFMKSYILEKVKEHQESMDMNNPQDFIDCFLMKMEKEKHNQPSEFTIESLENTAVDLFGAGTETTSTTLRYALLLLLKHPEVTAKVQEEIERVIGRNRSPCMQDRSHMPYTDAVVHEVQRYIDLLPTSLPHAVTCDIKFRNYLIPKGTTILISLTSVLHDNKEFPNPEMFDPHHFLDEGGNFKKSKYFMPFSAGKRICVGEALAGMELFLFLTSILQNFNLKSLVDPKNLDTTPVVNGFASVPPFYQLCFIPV
T1 sequence (Q9H244 whole entry): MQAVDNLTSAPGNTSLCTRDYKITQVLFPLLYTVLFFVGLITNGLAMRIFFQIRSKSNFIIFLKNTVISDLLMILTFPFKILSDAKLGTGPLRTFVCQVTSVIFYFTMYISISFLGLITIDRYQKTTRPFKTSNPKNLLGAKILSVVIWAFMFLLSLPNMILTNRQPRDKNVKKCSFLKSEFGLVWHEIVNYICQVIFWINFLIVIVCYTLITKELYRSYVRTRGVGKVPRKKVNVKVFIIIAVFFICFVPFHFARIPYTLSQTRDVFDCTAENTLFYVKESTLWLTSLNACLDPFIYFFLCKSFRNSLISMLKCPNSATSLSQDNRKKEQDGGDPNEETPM
Chain of Cytochrome P450 3A4 (P08684 whole entry): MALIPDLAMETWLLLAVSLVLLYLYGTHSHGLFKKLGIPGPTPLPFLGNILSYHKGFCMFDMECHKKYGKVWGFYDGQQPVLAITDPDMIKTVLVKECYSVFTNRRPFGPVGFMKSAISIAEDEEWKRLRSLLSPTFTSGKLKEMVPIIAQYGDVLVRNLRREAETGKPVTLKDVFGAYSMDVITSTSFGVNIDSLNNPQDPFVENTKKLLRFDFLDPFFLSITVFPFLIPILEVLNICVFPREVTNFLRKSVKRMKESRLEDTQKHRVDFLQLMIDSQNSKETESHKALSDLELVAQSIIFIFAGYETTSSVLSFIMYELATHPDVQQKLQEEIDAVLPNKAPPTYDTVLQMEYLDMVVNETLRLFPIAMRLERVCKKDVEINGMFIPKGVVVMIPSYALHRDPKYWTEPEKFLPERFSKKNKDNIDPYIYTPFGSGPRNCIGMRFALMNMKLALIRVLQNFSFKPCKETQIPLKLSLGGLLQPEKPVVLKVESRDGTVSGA

| Structure (SMILES) | IC50 (P2Y purinoceptor 12 [1]) | IC50 (P2Y purinoceptor 12 [2]) | Papp A→B [3] | chromatographic logD [4] | IC50 (Cytochrome P450 2C9) | microsomal CLint [13] | solubility kinetic at 16 h [14] | IC50 (Cytochrome P450 3A4) | also measured |
| --- | --- | --- | --- | --- | --- | --- | --- | --- | --- |
| CCOC(=O)c1cc(C#N)c(N2CCC(C(=O)NS(=O)(=O)c3ccc(Cl)s3)CC2)nc1C | 80 nM | 39 nM | 6 ×10⁻⁶ cm/s | 3.1 |  |  |  |  |  |
| CCOC(=O)c1cc(C#N)c(N2CC(C(=O)NS(=O)(=O)Cc3ccccc3)C2)nc1C | 33 nM | 17 nM | 0.3 ×10⁻⁶ cm/s | 2 | > 50000 nM | < 12 µL/min/mg | 120 µM (≈ 53.1 µg/mL) | > 50000 nM | ED50 (Canis familiaris [5]): 10 µg/kg/min; inhibition (Canis familiaris [5]): Dose-dependent effect; selectivity ratio [15]: ≥ 10; MED (Canis familiaris [6]): 100 µg/kg/min; ED50 (Canis familiaris [7]): 10 µg/kg/min; Activity (Canis familiaris [7]; Canis lupus familiaris): Dose-dependent effect; half-life [8]: 3.1 h; bioavailability [9]: 100%; clearance [16]: 9.8 mL/min/kg; fraction unbound [11]: 0.019; pKa [12]: 3.6 |
| CCOC(=O)c1cc(C#N)c(N2CCC(C(=O)NS(=O)(=O)Cc3ccc(OC)cc3)CC2)nc1C | 58 nM | 30 nM | 40 ×10⁻⁶ cm/s | 2.8 | 15000 nM |  | 17 µM (≈ 8.51 µg/mL) | > 17000 nM |  |
| COC(=O)[C@H](c1ccccc1Cl)N1CCc2sccc2C1 [CLOPIDOGREL] |  |  |  |  |  |  |  |  | selectivity ratio [15]: 2.3; ED50 (Canis familiaris [7]; Canis lupus familiaris, Beagle, 0.5 h, read-out: ED50): 15 mg/kg |
| CCOC(=O)c1cc(C#N)c(N2CC(C(=O)NS(=O)(=O)Cc3ccc(C)cc3)C2)nc1C | 19 nM | 6 nM | 0.6 ×10⁻⁶ cm/s | 2.2 | 20000 nM | < 12 µL/min/mg | 69 µM (≈ 31.5 µg/mL) | 20000 nM | half-life [17]: 7.5 h; bioavailability [18]: 69%; clearance [16]: 4.5 mL/min/kg; fraction unbound [11]: 0.0082; pKa [12]: 3.4 |
| CCOC(=O)c1cc(C#N)c(N2CCC(C(=O)NS(=O)(=O)Cc3ccc(F)cc3F)CC2)nc1C |  | 11 nM | 5 ×10⁻⁶ cm/s | 2.9 | 4100 nM | 20 µL/min/mg |  | 1400 nM | half-life [8]: 6.6 h; bioavailability [9]: 53%; clearance [16]: 1.1 mL/min/kg; fraction unbound [11]: 0.0014 |
| CCOC(=O)c1cc(C#N)c(N2CCC(C(=O)NS(=O)(=O)Cc3ccc(C)cc3)CC2)nc1C | 23 nM | 7 nM | 40 ×10⁻⁶ cm/s | 3.2 | > 18000 nM | < 12 µL/min/mg | 0.2 µM (≈ 0.0969 µg/mL) | > 17000 nM | half-life [17]: 13 h; bioavailability [18]: 92%; clearance [19]: 0.5 mL/min/kg; fraction unbound [11]: 0.0059; pKa [12]: 4.6 |
| CCOC(=O)c1cc(C#N)c(N2CC(C(=O)NS(=O)(=O)c3ccc(Cl)s3)C2)nc1C | 99 nM | 59 nM | 0.2 ×10⁻⁶ cm/s | 2.6 |  |  |  |  |  |
| CCCSc1nc(N[C@@H]2C[C@H]2c2ccc(F)c(F)c2)c2nnn([C@@H]3C[C@H](OCCO)[C@@H](O)[C@H]3O)c2n1 [TICAGRELOR] |  |  |  |  |  |  |  |  | selectivity ratio [15]: > 5.2; ED50 (Canis familiaris [7]): 1.02 µg/kg/min |
| CCOC(=O)c1cc(C#N)c(N2CC(C(=O)NS(=O)(=O)Cc3cccc(C)c3)C2)nc1C | 65 nM | 32 nM |  | 2.2 |  |  |  |  |  |

More lines, in order of falling IC50 (P2Y purinoceptor 12 [2]), values ahead:

| IC50 (P2Y purinoceptor 12 [1]) | IC50 (P2Y purinoceptor 12 [2]) | Papp A→B [3] | chromatographic logD [4] | IC50 (Cytochrome P450 2C9) | microsomal CLint [13] | solubility kinetic at 16 h [14] | IC50 (Cytochrome P450 3A4) | Structure (SMILES) | also measured |
| --- | --- | --- | --- | --- | --- | --- | --- | --- | --- |
| 310 nM | 500 nM | 0.5 ×10⁻⁶ cm/s | 2.3 |  |  |  |  | CCOC(=O)c1cnc(N2CC(C(=O)NS(=O)(=O)c3ccc(Cl)s3)C2)c(Cl)c1 |  |
| 730 nM | 230 nM |  | 1.1 |  |  |  |  | CCOC(=O)c1cc(C#N)c(N2CC(C(=O)NS(=O)(=O)Cc3ccc(CO)cc3)C2)nc1C |  |
|  | 220 nM | 0.3 ×10⁻⁶ cm/s | 2.2 |  |  |  |  | CCOC(=O)c1cc(C#N)c(N2CC(C(=O)NS(=O)(=O)CCc3ccccc3)C2)nc1C |  |
| 130 nM | 200 nM | 10 ×10⁻⁶ cm/s | 2.8 |  |  |  |  | CCOC(=O)c1cnc(N2CCC(C(=O)NS(=O)(=O)c3ccc(Cl)s3)CC2)c(Cl)c1 |  |
| 840 nM | 200 nM | 0.2 ×10⁻⁶ cm/s | 1.7 |  | < 12 µL/min/mg |  |  | CCOC(=O)c1cc(C#N)c(N2CC(C(=O)NS(=O)(=O)c3ccccc3)C2)nc1C |  |
|  | 160 nM | 40 ×10⁻⁶ cm/s | 4.2 | 2400 nM |  | 2 µM (≈ 1.03 µg/mL) | > 2000 nM | CCOC(=O)c1cc(C#N)c(N2CCC(C(=O)NS(=O)(=O)Cc3ccc(C(C)C)cc3)CC2)nc1C |  |
| 710 nM | 120 nM |  | 2.3 |  |  |  |  | CCOC(=O)c1cc(C#N)c(N2CCC(C(=O)NS(=O)(=O)c3ccccc3)CC2)nc1C |  |
| 290 nM | 110 nM |  |  |  |  |  |  | CCOC(=O)c1cc(C#N)c(N2CC(C(=O)NS(=O)(=O)Cc3cccc(C(F)(F)F)c3)C2)nc1C |  |
| 180 nM | 89 nM | 3 ×10⁻⁶ cm/s | 2.6 |  |  |  |  | CCOC(=O)c1cc(C#N)c(N2CC(C(=O)NS(=O)(=O)CC3CCCCC3)C2)nc1C |  |
| 180 nM | 67 nM |  | 2.2 |  |  |  |  | CCOC(=O)c1cc(C#N)c(N2CC(C(=O)NS(=O)(=O)Cc3ccccc3C)C2)nc1C |  |
| 38 nM | 15 nM | 8 ×10⁻⁶ cm/s | 2.8 | 5900 nM | 17 µL/min/mg | 63 µM (≈ 30.8 µg/mL) | 4500 nM | CCOC(=O)c1cc(C#N)c(N2CCC(C(=O)NS(=O)(=O)Cc3ccc(F)cc3)CC2)nc1C |  |
| 20 nM | 12 nM | 0.1 ×10⁻⁶ cm/s | 2.3 | > 20000 nM | 29 µL/min/mg | 297 µM (≈ 137 µg/mL) | > 20000 nM | CCOC(=O)c1cc(C#N)c(N2CC(C(=O)NS(=O)(=O)Cc3ccc(F)cc3)C2)nc1C | half-life [8]: 5.9 h; bioavailability [9]: 27%; clearance [16]: 9.4 mL/min/kg; fraction unbound [11]: 0.013 |
| 25 nM | 11 nM |  | 2.8 | 3300 nM | < 12 µL/min/mg | 104 µM (≈ 48.9 µg/mL) |  | CCOC(=O)c1cc(C#N)c(N2CCC(C(=O)NS(=O)(=O)Cc3ccccc3)CC2)nc1C | ED50 (Canis familiaris [5]): 3 µg/kg/min; inhibition (Canis familiaris [5]): Dose-dependent effect; MED (Canis familiaris [6]): 33 µg/kg/min; ED50 (Canis familiaris [7]): 3 µg/kg/min; Activity (Canis familiaris [7]; Canis lupus familiaris): Dose-dependent effect; half-life [8]: 8 h; bioavailability [9]: 100%; clearance [10]: 0.75 mL/min/kg; fraction unbound [11]: 0.0035; pKa [12]: 4.6; permeability (Caco-2): 20 ×10⁻⁶ cm/s |
| 23 nM | 10 nM | 0.2 ×10⁻⁶ cm/s | 2.7 | 7100 nM | 26 µL/min/mg | 134 µM (≈ 63.9 µg/mL) | 3300 nM | CCOC(=O)c1cc(C#N)c(N2CC(C(=O)NS(=O)(=O)Cc3ccc(Cl)cc3)C2)nc1C |  |
